In ChEMBL document CHEMBL3286372, “Design, synthesis and structure-activity relationship of novel semi-synthetic flavonoids as antiproliferative agents” (2014):

Experiments:
[1] = Growth inhibition of human OVCAR5 cells after 48 hrs by coulter counting analysis; format: functional; conditions: OVCAR-5, 48 h
Method in brief: (§1)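 Five-dose NCI-60 follow-up, 0.01–100 µM, made from DMSO stock in buffered saline (final DMSO <1%), in duplicate wells. Cells in RPMI 1640 with 10% FBS at 6×10^4 cells/ml, 37 °C, 5% CO2, 48 h. Cells diluted tenfold in saline, Coulter-counted and corrected for dilution. GI50, TGI and LC50 taken from log concentration–percent growth curves.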

[2] = Growth inhibition of human OVCAR8 cells after 48 hrs by coulter counting analysis; format: functional; conditions: OVCAR-8, 48 h; method in brief: as §1
[3] = Growth inhibition of human NCI-ADR-RES cells after 48 hrs by coulter counting analysis; format: functional; method in brief: as §1
SK-OV-3 = experiment: Growth inhibition of human SKOV3 cells after 48 hrs by coulter counting analysis; format: functional; conditions: SK-OV-3, 48 h; method in brief: as §1
786-0 = experiment: Growth inhibition of human 786-0 cells after 48 hrs by coulter counting analysis; format: functional; conditions: 786-0, 48 h
Method in brief: (§2)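 NCI five-dose screen at 0.01-100 µM, diluted from DMSO stocks in buffered saline (final DMSO <1%). Cells at 6×10^4 cells/ml in RPMI 1640 with 10% FBS, in duplicate wells, at 37 °C under 5% CO2 for 48 h. Cells diluted tenfold in saline and Coulter-counted. GI50, TGI and LC50 taken from log concentration-growth inhibition curves.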

ACHN = experiment: Growth inhibition of human ACHN cells after 48 hrs by coulter counting analysis; format: functional; method in brief: as §2
CAKI-1 = experiment: Growth inhibition of human CAKI-1 cells after 48 hrs by coulter counting analysis; format: functional; conditions: CAKI-1, 48 h; method in brief: as §2
[4] = Growth inhibition of human RXF393 cells after 48 hrs by coulter counting analysis; format: functional; conditions: RXF 393, 48 h; method in brief: as §1
MCF7 = experiment: Growth inhibition of human MCF7 cells after 48 hrs by coulter counting analysis; format: functional; conditions: MCF7, 48 h; method in brief: as §2
[5] = Growth inhibition of human BT549 cells after 48 hrs by coulter counting analysis; format: functional; conditions: BT-549, 48 h; method in brief: as §2
[6] = target: Cyclin-dependent kinase 2/cyclin E1 (Homo sapiens) (UniProt P24864+P24941); experiment: Inhibition of CDK2/Cyclin E1 (unknown origin) at 20 uM after 30 mins by scintillation counting analysis relative to control; format: protein-complex assay
Method in brief: (§3)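 Recombinant kinases, cloned, expressed and purified in-house. Radiometric ³³P-ATP assay with kinase at ~10-50 nM final and 1-5 µg peptide or protein substrate. Compound at 20 µM final, in duplicate. Reaction started by adding ATP, run 30 min at ambient temperature, then spotted on P81 phosphocellulose. Plates washed in 1% phosphoric acid and counted by scintillation. No-substrate blank subtracted. Result is mean % activity change versus DMSO control.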

[7] = target: Cyclin-dependent kinase 4/cyclin D1 (Homo sapiens) (UniProt P11802+P24385); experiment: Inhibition of CDK4/Cyclin D1 (unknown origin) at 20 uM after 30 mins by scintillation counting analysis relative to control; format: protein-complex assay; method in brief: as §3
K562 = experiment: Growth inhibition of human K562 cells after 48 hrs by coulter counting analysis; format: functional; conditions: K562, 48 h; method in brief: as §2
[8] = Growth inhibition of human MOLT4 cells after 48 hrs by coulter counting analysis; format: functional; conditions: MOLT-4, 48 h; method in brief: as §1
A549 = experiment: Growth inhibition of human A549/ATCC cells after 48 hrs by coulter counting analysis; format: functional; conditions: A549, 48 h; method in brief: as §2
HOP-62 = experiment: Growth inhibition of human HOP62 cells after 48 hrs by coulter counting analysis; format: functional; conditions: HOP-62, 48 h; method in brief: as §2
[9] = Growth inhibition of human HOP92 cells after 48 hrs by coulter counting analysis; format: functional; conditions: HOP-92, 48 h; method in brief: as §2
NCI-H226 = experiment: Growth inhibition of human NCI-H226 cells after 48 hrs by coulter counting analysis; format: functional; conditions: NCI-H226, 48 h; method in brief: as §1
NCI-H23 = experiment: Growth inhibition of human NCI-H23 cells after 48 hrs by coulter counting analysis; format: functional; conditions: NCI-H23, 48 h; method in brief: as §1
NCI-H460 = experiment: Growth inhibition of human NCI-H460 cells after 48 hrs by coulter counting analysis; format: functional; conditions: NCI-H460, 48 h; method in brief: as §1
NCI-H522 = experiment: Growth inhibition of human NCI-H522 cells after 48 hrs by coulter counting analysis; format: functional; conditions: NCI-H522, 48 h; method in brief: as §1
[10] = Growth inhibition of human HCC2998 cells after 48 hrs by coulter counting analysis; format: functional; conditions: HCC 2998, 48 h; method in brief: as §2
HCT-116 = experiment: Growth inhibition of human HCT116 cells after 48 hrs by coulter counting analysis; format: functional; conditions: HCT-116, 48 h; method in brief: as §2
[11] = Growth inhibition of human HCT15 cells after 48 hrs by coulter counting analysis; format: functional; conditions: HCT-15, 48 h; method in brief: as §2
HT-29 = experiment: Growth inhibition of human HT-29 cells after 48 hrs by coulter counting analysis; format: functional; conditions: HT-29, 48 h; method in brief: as §2
KM12 = experiment: Growth inhibition of human KM12 cells after 48 hrs by coulter counting analysis; format: functional; conditions: KM12, 48 h; method in brief: as §2
SW-620 = experiment: Growth inhibition of human SW620 cells after 48 hrs by coulter counting analysis; format: functional; conditions: SW-620, 48 h; method in brief: as §1
[12] = Growth inhibition of human SF295 cells after 48 hrs by coulter counting analysis; format: functional; conditions: SF-295, 48 h; method in brief: as §1
[13] = Growth inhibition of human SF539 cells after 48 hrs by coulter counting analysis; format: functional; conditions: SF-539, 48 h; method in brief: as §1
SNB-75 = experiment: Growth inhibition of human SNB75 cells after 48 hrs by coulter counting analysis; format: functional; conditions: SNB-75, 48 h; method in brief: as §1
U-251 = experiment: Growth inhibition of human U251 cells after 48 hrs by coulter counting analysis; format: functional; conditions: U-251, 48 h
Method in brief: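 NCI five-dose screen, 0.01-100 µM, from DMSO stocks diluted in buffer saline (final DMSO <1%). Cells grown in RPMI 1640 + 10% FBS, seeded at 6×10^4 cells/ml, in duplicate wells. Exposure 48 h at 37 °C, 5% CO2. Cells diluted 10-fold in saline and counted by Coulter counter. GI50 derived from log concentration–percent growth inhibition curves. Controls carried matching PBS/saline/DMSO.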

Malme-3M = experiment: Growth inhibition of human MALME-3M cells after 48 hrs by coulter counting analysis; format: functional; method in brief: as §2
M14 = experiment: Growth inhibition of human M14 cells after 48 hrs by coulter counting analysis; format: functional; conditions: M14, 48 h; method in brief: as §2
MDA-MB-435 = experiment: Growth inhibition of human MDA-MB-435 cells after 48 hrs by coulter counting analysis; format: functional; conditions: MDA-MB-435, 48 h; method in brief: as §2
SK-MEL-2 = experiment: Growth inhibition of human SK-MEL-2 cells after 48 hrs by coulter counting analysis; format: functional; conditions: SK-MEL-2, 48 h; method in brief: as §1
SK-MEL-5 = experiment: Growth inhibition of human SK-MEL-5 cells after 48 hrs by coulter counting analysis; format: functional; conditions: SK-MEL-5, 48 h; method in brief: as §1
IGROV-1 = experiment: Growth inhibition of human IGROV1 cells after 48 hrs by coulter counting analysis; format: functional; conditions: IGROV-1, 48 h; method in brief: as §2
[14] = Growth inhibition of human OVCAR3 cells after 48 hrs by coulter counting analysis; format: functional; conditions: OVCAR-3, 48 h; method in brief: as §1

In the case of `C=CCc1c(O)c(C(=O)/C=C/c2ccc(Cl)cc2)c(OC)c2ccoc12`, the GI50 [1] is reported as 2.8 µM, the GI50 [2] is reported as 3.04 µM and the GI50 [3] is reported as 2.23 µM. For the same molecule, the GI50 (SK-OV-3) was 5.96 µM, the GI50 (786-0) was 4.83 µM and the GI50 (ACHN) was 2.31 µM. For the same molecule, the GI50 (CAKI-1) was 2.61 µM, the GI50 [4] was 1.72 µM and the GI50 (MCF7) was 2.51 µM. For the same molecule, the GI50 [5] was 3 µM, the inhibition [6] was 3% and the inhibition [7] was 0%. The GI50 (K562) was 3.25 µM, the GI50 [8] was 2.61 µM and the GI50 (A549) was 4.7 µM. For the same molecule, the GI50 (HOP-62) was 2.31 µM, the GI50 [9] was 1.69 µM and the GI50 (NCI-H226) was 1.52 µM. The GI50 (NCI-H23) was 2.78 µM, the GI50 (NCI-H460) was 3.2 µM and the GI50 (NCI-H522) was 1.88 µM. For the same molecule, the GI50 [10] was 1.79 µM, the GI50 (HCT-116) was 2.74 µM and the GI50 [11] was 3.4 µM. The GI50 (HT-29) was 1.89 µM, the GI50 (KM12) was 3.72 µM and the GI50 (SW-620) was 2.56 µM. The GI50 [12] was 2.77 µM, the GI50 [13] was 1.79 µM and the GI50 (SNB-75) was 2.01 µM. For the same molecule, the GI50 (U-251) was 2.3 µM, the GI50 (Malme-3M) was 2.74 µM and the GI50 (M14) was 5.08 µM. The GI50 (MDA-MB-435) was 2.06 µM, the GI50 (SK-MEL-2) was 3.97 µM and the GI50 (SK-MEL-5) was 2.07 µM. It also gave a GI50 (IGROV-1) of 3.46 µM and a GI50 [14] of 1.97 µM.

Molecule `COc1ccc(-c2cc(=O)c3c(OC)c4ccoc4c(/C=C/C=O)c3o2)cc1` has a GI50 [1] of 11.7 µM, a GI50 [2] of 2.83 µM and a GI50 [3] of 2.84 µM. It also gave a GI50 (SK-OV-3) of 4.73 µM, a GI50 (786-0) of 16.8 µM and a GI50 (ACHN) of 19.3 µM. For the same molecule, the GI50 (CAKI-1) was 5.03 µM, the GI50 [4] was 2.15 µM and the GI50 (MCF7) was 1.63 µM. The GI50 [5] was 2.14 µM, the inhibition [6] was 0% and the inhibition [7] was 0%. For the same molecule, the GI50 (K562) was 2.8 µM, the GI50 [8] was 1.84 µM and the GI50 (A549) was 18.5 µM. For the same molecule, the GI50 (HOP-62) was 2.98 µM, the GI50 [9] was 16.8 µM and the GI50 (NCI-H226) was 2.93 µM. It also gave a GI50 (NCI-H23) of 2.8 µM, a GI50 (NCI-H460) of 4.7 µM and a GI50 (NCI-H522) of 34.6 µM. For the same molecule, the GI50 [10] was 13.7 µM, the GI50 (HCT-116) was 1.06 µM and the GI50 [11] was 1.73 µM. It also gave a GI50 (HT-29) of 18.1 µM, a GI50 (KM12) of 12.3 µM and a GI50 (SW-620) of 2.3 µM. The GI50 [12] was 3.4 µM, the GI50 [13] was 4.14 µM and the GI50 (SNB-75) was 3.13 µM. It also gave a GI50 (U-251) of 2.53 µM, a GI50 (Malme-3M) of 3.79 µM and a GI50 (M14) of 2.24 µM. The GI50 (MDA-MB-435) was 2.81 µM, the GI50 (SK-MEL-2) was 9.06 µM and the GI50 (SK-MEL-5) was 1.69 µM. For the same molecule, the GI50 (IGROV-1) was 13.6 µM and the GI50 [14] was 3.92 µM.
